Assay results reported in ChEMBL document CHEMBL1143430, “Synthesis and free radical scavenging activity of some new spiropyranocoumarins” (Bioorg Med Chem Lett, 2008).

How the values were obtained:
[1] = test system: Radical scavenging activity; assay: Antioxidant activity assessed as DPPH free radical scavenging activity after 20 mins; format: functional
Procedure, shortened: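 Test compound at 5–200 μM mixed with an equal volume of 200 μM DPPH in ethanol, incubated 20 min at room temperature; absorbance read at 517 nm (also at 30, 45 and 60 min). IC50 = concentration giving 50% inhibition of 200 μM DPPH, from linear regression over at least five concentrations in triplicate; mean ± SD of at least three experiments.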

[2] = Antioxidant activity assessed as inhibition of xanthine-xanthine oxidase generated superoxide anion radical production at 0.5 mM; format: functional
Procedure, shortened: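 Superoxide generated enzymically by xanthine oxidase (0.07 U ml⁻¹, added to start the reaction) with 200 μM xanthine and 600 μM NBT in 0.1 phosphate buffer, pH 7.4. Read-out was the NBT reduction product.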

SMILES	IC50 [1]	inhibition [2]
O=c1cc(O)c2ccc3c(c2o1)C=CC1(CCCC1)O3	182 µM	< 10%
O=c1cc(O)c2ccc3c(c2o1)[C@@H](O)[C@@H](O)C1(CCCC1)O3	97.8 µM	63.5%
Cc1cc(C(C)(C)C)c(O)c(C(C)(C)C)c1 [BUTYLATED HYDROXYTOLUENE]	83.8 µM	
Oc1ncnc2[nH]ncc12		42.3%
O=c1cc(O)c2ccc3c(c2o1)C=CC1(CCCCCC1)O3	202 µM	< 10%
O=c1cc(O)c2ccc3c(c2o1)[C@@H](O)[C@@H](O)C1(CCCCC1)O3	161 µM	51.7%
O=c1cc(O)c2ccc3c(c2o1)C=CC1(O3)C2CC3CC(C2)CC1C3 (configuration not stated)	130 µM	37.3%
O=c1ccc2ccc(O)cc2o1 [UMBELLIFERONE]	> 400 µM	32.6%
O=c1cc(O)c2ccc3c(c2o1)[C@@H](O)[C@@H](O)C1(O3)C2CC3CC(C2)CC1C3 (some centres not stated)	166 µM	48.3%
O=c1cc(O)c2ccc3c(c2o1)[C@@H](O)[C@@H](O)C1(CCCCCC1)O3	158 µM	35.8%
O=c1cc(O)c2ccc3c(c2o1)C=CC1(CCCCC1)O3	201 µM	< 10%
O=c1cc(O)c2ccccc2o1 [4-HYDROXYCOUMARINS]	124 µM	19.4%
